≈ marks a conversion by molar mass, not a printed value.
Columns and labels:
Format in all cases: functional
Bacillus cereus [1] = assay: Antibacterial activity against Bacillus cereus CIP 6624 after 18 hrs by agar dilution method; conditions: CIP 6624, 18 h
Summary of the method: (§1)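 Agar-dilution MIC against Gram-positive strains. Compounds in DMSO, geometric dilutions giving final 100−0.75 mg/L in Mueller Hinton agar. Strains grown 18 h at 37 °C in trypticase soy broth, diluted in sterile water, spotted by Steers inoculator (about 1000 UFC/spot). Plates incubated 18 h at 37 °C; DMSO blank; ofloxacin positive control. MIC = lowest concentration with no visible growth.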

Bacillus cereus [2] = assay: Antibacterial activity against Bacillus cereus N190 after 18 hrs by agar dilution method; conditions: N190, 18 h; summary of the method: as §1
Bacillus cereus [3] = assay: Antibacterial activity against Bacillus cereus N258 after 18 hrs by agar dilution method; conditions: N258, 18 h; summary of the method: as §1
Bacillus cereus [4] = assay: Antibacterial activity against Bacillus cereus N349 after 18 hrs by agar dilution method; conditions: N349, 18 h; summary of the method: as §1
Bacillus spizizenii = assay: Antibacterial activity against Bacillus subtilis ATCC 6633 after 18 hrs by agar dilution method; conditions: ATCC 6633, 18 h; summary of the method: as §1
Corynebacterium striatum = assay: Antibacterial activity against Corynebacterium striatum N840 after 18 hrs by agar dilution method; conditions: N840, 18 h; summary of the method: as §1
Enterococcus avium = assay: Antibacterial activity against Enterococcus avium CIP 104053 after 18 hrs by agar dilution method; conditions: CIP 104053, 18 h; summary of the method: as §1
[5] = tested on: Enterococcus casseliflavus; assay: Antibacterial activity against Enterococcus casseliflavus N487 after 18 hrs by agar dilution method; conditions: N487, 18 h; summary of the method: as §1
[6] = tested on: Enterococcus casseliflavus; assay: Antibacterial activity against Enterococcus casseliflavus CIP 103018 after 18 hrs by agar dilution method; conditions: CIP 103018, 18 h; summary of the method: as §1
Enterococcus durans = assay: Antibacterial activity against Enterococcus durans CIP 104999 after 18 hrs by agar dilution method; conditions: CIP 104999, 18 h; summary of the method: as §1
Enterococcus faecalis [7] = assay: Antibacterial activity against Enterococcus faecalis CIP 103214 after 18 hrs by agar dilution method; conditions: CIP 103214, 18 h; summary of the method: as §1
Enterococcus faecalis [8] = assay: Antibacterial activity against Enterococcus faecalis CIP 104676 after 18 hrs by agar dilution method; conditions: CIP 104676, 18 h; summary of the method: as §1
Enterococcus faecalis [9] = assay: Antibacterial activity against Enterococcus faecalis N491 after 18 hrs by agar dilution method; conditions: N491, 18 h; summary of the method: as §1
Enterococcus faecalis [10] = assay: Antibacterial activity against Enterococcus faecalis N518 after 18 hrs by agar dilution method; conditions: N518, 18 h; summary of the method: as §1
Enterococcus faecalis [11] = assay: Antibacterial activity against Enterococcus faecalis N520 after 18 hrs by agar dilution method; conditions: N520, 18 h; summary of the method: as §1
Enterococcus faecium [12] = assay: Antibacterial activity against Enterococcus faecium CIP 103014 after 18 hrs by agar dilution method; conditions: CIP 103014, 18 h; summary of the method: as §1
Enterococcus faecium [13] = assay: Antibacterial activity against Enterococcus faecium CIP 107387 after 18 hrs by agar dilution method; conditions: CIP 107387, 18 h; summary of the method: as §1
Enterococcus faecium [14] = assay: Antibacterial activity against Enterococcus faecium N490 after 18 hrs by agar dilution method; conditions: N490, 18 h; summary of the method: as §1
Enterococcus faecium [15] = assay: Antibacterial activity against Enterococcus faecium N507 after 18 hrs by agar dilution method; conditions: N507, 18 h; summary of the method: as §1
Enterococcus faecium [16] = assay: Antibacterial activity against Enterococcus faecium N733 after 18 hrs by agar dilution method; conditions: N733, 18 h; summary of the method: as §1
Enterococcus faecium [17] = assay: Antibacterial activity against Enterococcus faecium N823 after 18 hrs by agar dilution method; conditions: N823, 18 h; summary of the method: as §1
Enterococcus gallinarum [18] = assay: Antibacterial activity against Enterococcus gallinarum CIP 105985 after 18 hrs by agar dilution method; conditions: CIP 105985, 18 h; summary of the method: as §1
Enterococcus gallinarum [19] = assay: Antibacterial activity against Enterococcus gallinarum N489 after 18 hrs by agar dilution method; conditions: N489, 18 h; summary of the method: as §1
Enterococcus gallinarum [20] = assay: Antibacterial activity against Enterococcus gallinarum N492 after 18 hrs by agar dilution method; conditions: N492, 18 h; summary of the method: as §1
Enterococcus hirae = assay: Antibacterial activity against Enterococcus hirae CIP 5855 after 18 hrs by agar dilution method; conditions: CIP 5855, 18 h; summary of the method: as §1
Listeria innocua = assay: Antibacterial activity against Listeria innocua E044 after 18 hrs by agar dilution method; conditions: E044, 18 h; summary of the method: as §1
Listeria monocytogenes [21] = assay: Antibacterial activity against Listeria monocytogenes CIP 103575 after 18 hrs by agar dilution method; conditions: CIP 103575, 18 h; summary of the method: as §1
Listeria monocytogenes [22] = assay: Antibacterial activity against Listeria monocytogenes N783 after 18 hrs by agar dilution method; conditions: N783, 18 h; summary of the method: as §1
Listeria monocytogenes [23] = assay: Antibacterial activity against Listeria monocytogenes N836 after 18 hrs by agar dilution method; conditions: N836, 18 h; summary of the method: as §1
Listeria monocytogenes [24] = assay: Antibacterial activity against Listeria monocytogenes N851 after 18 hrs by agar dilution method; conditions: N851, 18 h; summary of the method: as §1
Staphylococcus aureus [25] = assay: Antibacterial activity against Staphylococcus aureus ATCC 25923 after 18 hrs by agar dilution method; conditions: ATCC 25923, 18 h; summary of the method: as §1
Staphylococcus aureus [26] = assay: Antibacterial activity against Staphylococcus aureus ATCC 9144 oxford after 18 hrs by agar dilution method; summary of the method: as §1
Staphylococcus aureus [27] = assay: Antibacterial activity against Staphylococcus aureus CIP 483 after 18 hrs by agar dilution method; conditions: CIP 483, 18 h; summary of the method: as §1
Staphylococcus aureus [28] = assay: Antibacterial activity against Staphylococcus aureus CIP 53154 after 18 hrs by agar dilution method; conditions: CIP 53154, 18 h; summary of the method: as §1
Staphylococcus aureus [29] = assay: Antibacterial activity against Staphylococcus aureus CIP 53156 after 18 hrs by agar dilution method; conditions: CIP 53156, 18 h; summary of the method: as §1
Staphylococcus aureus [30] = assay: Antibacterial activity against Staphylococcus aureus CIP 5710 after 18 hrs by agar dilution method; conditions: CIP 5710, 18 h; summary of the method: as §1
Staphylococcus aureus [31] = assay: Antibacterial activity against Staphylococcus aureus CIP 7625 after 18 hrs by agar dilution method; conditions: CIP 7625, 18 h; summary of the method: as §1
Staphylococcus aureus [32] = assay: Antibacterial activity against Staphylococcus aureus CRBIP 2121 after 18 hrs by agar dilution method; conditions: CRBIP 2121, 18 h; summary of the method: as §1
[33] = tested on: Staphylococcus epidermidis; assay: Antibacterial activity against Staphylococcus epidermidis CIP 53124 after 18 hrs by agar dilution method; conditions: CIP 53124, 18 h; summary of the method: as §1
[34] = tested on: Staphylococcus haemolyticus; assay: Antibacterial activity against Staphylococcus haemolyticus CIP 8156 after 18 hrs by agar dilution method; conditions: CIP 8156, 18 h; summary of the method: as §1
[35] = tested on: Staphylococcus intermedius; assay: Antibacterial activity against Staphylococcus intermedius N987 after 18 hrs by agar dilution method; conditions: N987, 18 h; summary of the method: as §1
[36] = tested on: Staphylococcus lugdunensis; assay: Antibacterial activity against Staphylococcus lugdunensis ATCC 43809 after 18 hrs by agar dilution method; conditions: ATCC 43809, 18 h; summary of the method: as §1
[37] = tested on: Staphylococcus saprophyticus; assay: Antibacterial activity against Staphylococcus saprophyticus CIP 76125 after 18 hrs by agar dilution method; conditions: CIP 76125, 18 h; summary of the method: as §1
[38] = tested on: Staphylococcus saprophyticus; assay: Antibacterial activity against Staphylococcus saprophyticus E260 after 18 hrs by agar dilution method; conditions: E260, 18 h; summary of the method: as §1
Mammaliicoccus sciuri = assay: Antibacterial activity against Staphylococcus sciuri N993 after 18 hrs by agar dilution method; conditions: N993, 18 h; summary of the method: as §1
Streptococcus agalactiae = assay: Antibacterial activity against Streptococcus agalactiae CIP 103227 after 18 hrs by agar dilution method; conditions: ATCC 13813, 18 h; summary of the method: as §1

MIC (Bacillus cereus [1]): 11 µM (≈ 4.02 µg/mL)
MIC (Bacillus cereus [2]): 44 µM (≈ 16.1 µg/mL)
MIC (Bacillus cereus [3]): 11 µM (≈ 4.02 µg/mL)
MIC (Bacillus cereus [4]): 11 µM (≈ 4.02 µg/mL)
MIC (Bacillus spizizenii): ≤ 0.2 µM
MIC (Corynebacterium striatum): 350 µM (≈ 128 µg/mL)
MIC (Enterococcus avium): 0.7 µM (≈ 0.256 µg/mL)
MIC [5]: 0.7 µM (≈ 0.256 µg/mL)
MIC [6]: 0.7 µM (≈ 0.256 µg/mL)
MIC (Enterococcus durans): 1.4 µM (≈ 0.512 µg/mL)
MIC (Enterococcus faecalis [7]): 1.4 µM (≈ 0.512 µg/mL)
MIC (Enterococcus faecalis [8]): 1.4 µM (≈ 0.512 µg/mL)
MIC (Enterococcus faecalis [9]): 0.7 µM (≈ 0.256 µg/mL)
MIC (Enterococcus faecalis [10]): 0.7 µM (≈ 0.256 µg/mL)
MIC (Enterococcus faecalis [11]): 3 µM (≈ 1.1 µg/mL)
MIC (Enterococcus faecium [12]): 0.7 µM (≈ 0.256 µg/mL)
MIC (Enterococcus faecium [13]): 175 µM (≈ 63.9 µg/mL)
MIC (Enterococcus faecium [14]): 22 µM (≈ 8.04 µg/mL)
MIC (Enterococcus faecium [15]): 350 µM (≈ 128 µg/mL)
MIC (Enterococcus faecium [16]): > 350 µM
MIC (Enterococcus faecium [17]): 350 µM (≈ 128 µg/mL)
MIC (Enterococcus gallinarum [18]): 1.4 µM (≈ 0.512 µg/mL)
MIC (Enterococcus gallinarum [19]): 0.7 µM (≈ 0.256 µg/mL)
MIC (Enterococcus gallinarum [20]): 0.7 µM (≈ 0.256 µg/mL)
MIC (Enterococcus hirae): 1.4 µM (≈ 0.512 µg/mL)
MIC (Listeria innocua): 0.7 µM (≈ 0.256 µg/mL)
MIC (Listeria monocytogenes [21]): 0.7 µM (≈ 0.256 µg/mL)
MIC (Listeria monocytogenes [22]): 0.7 µM (≈ 0.256 µg/mL)
MIC (Listeria monocytogenes [23]): 0.7 µM (≈ 0.256 µg/mL)
MIC (Listeria monocytogenes [24]): 0.7 µM (≈ 0.256 µg/mL)
MIC (Staphylococcus aureus [25]): 0.3 µM (≈ 0.11 µg/mL)
MIC (Staphylococcus aureus [26]): ≤ 0.2 µM
MIC (Staphylococcus aureus [27]): 0.3 µM (≈ 0.11 µg/mL)
MIC (Staphylococcus aureus [28]): 0.3 µM (≈ 0.11 µg/mL)
MIC (Staphylococcus aureus [29]): ≤ 0.2 µM
MIC (Staphylococcus aureus [30]): 0.7 µM (≈ 0.256 µg/mL)
MIC (Staphylococcus aureus [31]): 0.3 µM (≈ 0.11 µg/mL)
MIC (Staphylococcus aureus [32]): 175 µM (≈ 63.9 µg/mL)
MIC [33]: ≤ 0.2 µM
MIC [35]: 88 µM (≈ 32.2 µg/mL)
MIC [36]: 0.7 µM (≈ 0.256 µg/mL)
MIC [37]: 0.7 µM (≈ 0.256 µg/mL)
MIC [38]: 0.7 µM (≈ 0.256 µg/mL)
MIC (Mammaliicoccus sciuri): 0.7 µM (≈ 0.256 µg/mL)
MIC (Streptococcus agalactiae): ≤ 0.2 µM
Structure (SMILES): CC1(C)S[C@@H]2[C@H](NC(=O)[C@H](N)c3ccc(O)cc3)C(=O)N2[C@H]1C(=O)O [AMOXICILLIN]
MIC [34]: ≤ 0.2 µM

Reference: ChEMBL document CHEMBL3585281, “Antibacterial Labdane Diterpenoids from Vitex vestita” (2015)
